HIF act – HIF pathway transcriptional activators, primary screen, cell-based, U2OS HRE-luciferase, luminescence | activation, % at 7.5 µM (by protocol) | AID 1910, 2009 | U2OS HRE-luciferase reporter; normalized: DMSO 0%, desferrioxamine 100% | actives 0.32% (n = 300,000);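 active = mean activation of at least 10% of the iron chelator positive control signal, with at least half of replicates also reaching 10%; inconclusive = mean and replicate majority disagree about reaching 10%; inactive = mean and most replicates under 10%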
Calb FLC – C. albicans growth inhibition with fluconazole, primary screen, CaCi-2 strain, Alamar Blue fluorescence; C. albicans CaCi-2 (fluconazole-resistant clinical isolate) + fluconazole, 48 h; growth inhibition, % (concentration not given with the values); actives 0.57% (n = 300,000);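 active = growth inhibition above about 58% in most replicates, limit read from the data, passing the limit was not always enough; inconclusive = exactly half the replicates above a set limit; inactive = most replicates below a set limit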;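 note: all wells also contain fluconazole at 8 µg/ml as a sub-toxic cotreatment; 0% = median of DMSO wells and 100% = median of geldanamycin control wells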
GAA850 FXN act – FXN promoter activators, primary screen, cell-based, luciferase luminescence, HEK293 lucGAA850; activation, % at 6 µM; HEK293 lucGAA850 FXN promoter luciferase reporter, 24 h; percent of 10 µM SAHA response; AID 540364, 2011; actives 0.56% (n = 360,000);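 active = activation above the average of all compounds screened plus 3 SD, cutoff fixed separately per campaign, cut at about 7.5% in these data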;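 note: 0% = DMSO wells and 100% = 10 µM SAHA wells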
proCasp3 act – activators of human procaspase-3 D3A mutant, primary screen, biochemical, absorbance, PC-3 D3A mutant, single concentration. Caspase-3 (Homo sapiens), P42574. recombinant procaspase-3 D3A, Ac-DEVD-pNA absorbance 405 nm. activation, % at 8.5 µM. actives 0.11% (n = 330,000);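 active = activation above the mean of all tested compounds plus 3 SD, cut at about 21% in these data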;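 note: 0% = DMSO alone and 100% = DMSO wells spiked with extra 5 µM PC-3 D3A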
Target sequence (P42574 whole entry D9A/D28A/D175A): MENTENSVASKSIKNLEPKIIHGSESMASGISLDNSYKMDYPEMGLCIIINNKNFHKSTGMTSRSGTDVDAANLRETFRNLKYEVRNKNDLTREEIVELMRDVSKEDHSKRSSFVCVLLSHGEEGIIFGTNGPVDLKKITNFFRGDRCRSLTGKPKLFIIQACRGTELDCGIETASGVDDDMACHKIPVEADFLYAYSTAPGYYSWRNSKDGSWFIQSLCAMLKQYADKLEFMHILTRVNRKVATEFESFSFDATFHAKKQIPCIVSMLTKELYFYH
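Test system: Procaspase-3 D3A mutant, all three cleavage aspartates alanine | Dosing: Single dose, 8.5 µM nominal compound, 0.8% DMSO | Schedule: 1 h preincubation, 2 h reaction | Technique: 405 nm absorbance of p-nitroaniline, reads at 0 and 120 min | Repeats: One well per compound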
procasp7 counter – procaspase-7 activators, primary screen, counter-screen for procaspase-3 activator project, biochemical, absorbance, HTS, human | recombinant procaspase-7, Ac-DEVD-pNA absorbance 405 nm; D23A/D198A/D206A triple mutant, cannot self-cleave; scale: DMSO 0, 5 µM enzyme 100 | Caspase-7 (Homo sapiens), P55210 | actives 0.093% (n = 330,000) | activation, % at 8.5 µM | AID 463210, 2010;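 active = percent activation above the screen-wide mean plus 3 SD, cut at about 25% in these data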
Target sequence (P55210 whole entry D23A/D198A/D206A): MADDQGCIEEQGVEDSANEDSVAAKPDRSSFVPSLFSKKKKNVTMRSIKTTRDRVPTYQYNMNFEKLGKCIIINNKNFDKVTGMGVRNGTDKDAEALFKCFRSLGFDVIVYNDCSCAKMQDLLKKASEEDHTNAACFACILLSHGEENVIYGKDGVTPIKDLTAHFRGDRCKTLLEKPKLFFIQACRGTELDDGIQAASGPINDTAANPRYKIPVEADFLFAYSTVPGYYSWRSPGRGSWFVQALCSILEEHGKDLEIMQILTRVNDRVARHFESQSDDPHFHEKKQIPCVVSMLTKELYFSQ
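Material: Procaspase-7 triple mutant (PC-7 D3A) | Quantity: 2 µM procaspase-7 mutant as dispensed | Reagent: DEVD-pNA substrate | Times: 1 h preincubation, 2 h reaction | Technique: 405 nm absorbance of p-nitroaniline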
Neddyl block – inhibitors of cullin neddylation, primary screen, biochemical, TR-FRET, uHTS, NAE and Ubc12. inhibition, % at 25 µM. actives 0.58% (n = 360,000). NEDD8-conjugating enzyme Ubc12 (Homo sapiens) + NEDD8-activating enzyme E1 regulatory …. AID 651699, 2012; in the data active = inhibition above about 36%
* hit, by the source's call; ? = inconclusive; . = no result shown. Shown are actives, neighbours in structure and some others; about 1.9% of the full set was active somewhere.

SMILES	HIF act	Calb FLC	GAA850 FXN act	proCasp3 act	procasp7 counter	Neddyl block
CCCCn1nnc(NC(=O)c2sc3cc(Cl)ccc3c2Cl)n1	0	.	0	3	7	-176
CC(Sc1ccc(Cl)cc1)C(=O)NCc1ccc2c(c1)OCO2 (stereo not drawn)	1	97*	0	2	1	-6
COc1ccc(-c2nc(C#N)c(NCc3cccnc3)o2)cc1OC	0	-7	3	0	2	42*
Cc1ccc(C(=O)N2CCN(c3ccc(C(F)(F)F)cn3)CC2)cc1	-9	7	2	8	11	5
c1ccc(Nc2nc(-c3ccccn3)cs2)cc1	1	?	2	-6	9	-13
CCCC(O)(CCC)C(=O)NNc1ccc(C)cc1	0	111*	2	1	3	3
Cc1sc2ncnc(Sc3nnnn3-c3ccc(Cl)cc3)c2c1C	17*	-5	0	-2	-2	-167
COCCn1c(=NC(=O)c2ccc(S(=O)(=O)N3CCCc4ccccc43)cc2)sc2cc(S(C)(=O)=O)ccc21	105*	2	-4	4	5	-25
CCOc1ccc(/C=C/C2=NNC(=O)CC2)cc1	1	-1	4	1	-2	-22
Cc1cc(-c2ccccc2)c2c3c(cn2n1)c(=O)n(C)c(=O)n3C	-1	44	-1	8	13	-13
Cc1cc(C(=O)Nc2sc3c(c2C#N)CCC3)no1	3	?	1	1	2	-2
C(C#CCCCCCCCCC[n+]1ccccc1)#CCCCCCCCCC[n+]1ccccc1	0	110*	-9	-1	1	-25
Cc1ccc2nc(-c3ccccc3NC(=O)CCC(=O)O)c(=O)[nH]c2c1	24*	-5	1	.	.	-5
Cn1ncc(Cl)c1C(=O)NNC(=O)Nc1cccc2ccccc12	.	110*	3	.	.	25
OC[C@@H]1CN(CCNc2ccccc2)C[C@H](n2cnc3c(NCc4ccncc4)ncnc32)O1	.	.	1	.	.	2
COc1ccc2sc(-c3ccc(SC)cc3)c(C#CCO)c2c1	.	.	1	7	10	39*
CCC(=NNC(=O)c1ccc2c(c1)nc(C)n2CC)c1cc(F)ccc1O	.	.	-1	-15	-44	38
Cc1ccc([N+](=O)[O-])cc1-c1[nH]c(-c2ccc(O)c(O)c2)nc1-c1ccccc1	0	112*	3	-5	-9	-11
CCN(CC)CCCNC(=O)C1c2ccccc2C(=O)N(C)C1c1ccc(OC)cc1 (stereo not drawn)	795*	4	0	10	6	9
CC(C)C(OC(=O)C1=Cc2ccccc2OC1)C(=O)NCC1CCCO1 (stereo not drawn)	.	.	5	.	.	-6
c1ccc(-c2nnc3sc(-c4cc5ccccc5o4)nn23)cc1	17*	8	1	0	-4	-16
Oc1c(C(Nc2ccccn2)c2cccnc2)cc(Cl)c2cccnc12 (stereo not drawn)	0	-4	-2	7	-13	17
CN(CCc1ccccc1)C(=O)c1ccc(NC(=O)Cc2ccc(NC(=O)C3CCN(C(=O)C4CCC4)CC3)cc2)cc1	.	.	-1	.	.	-1
CCOCCCNC(=O)CSc1nnc(-c2ccc(S(=O)(=O)N3CCCC3)cc2)n1C	1	-3	1	15	-6	14
CC1(C(=O)NCc2ccccc2)CCC(=O)N1CCc1c[nH]c2ccccc12 (stereo not drawn)	.	.	.	.	.	3
SMILES	HIF act	Calb FLC	GAA850 FXN act	proCasp3 act	procasp7 counter	Neddyl block
COCCn1cnnc1SCC(=O)Nc1cc(OC)c([N+](=O)[O-])cc1C	0	114*	0	5	0	-16
COc1ccc(CC(=O)OCC(=O)N2CCCc3ccccc32)cc1OC	0	.	-1	-3	3	1
Cc1cc(SCC(=O)N/N=C/c2ccccc2C(=O)O)c(C)cc1Br	21*	4	2	1	1	0
CCNC(=S)NNC(=O)c1ccccn1	-6	3	-1	2	-7	7
Cc1ccc(CSc2nnc(CCCCCNC(=O)OC(C)(C)C)o2)cc1	14*	4	-1	9	8	6
Cc1nc(NS(=O)(=O)c2ccc(Br)cc2)c2c3c(sc2n1)CCC3	0	92*	-2	-4	5	-5
CN1CCN(c2ccccc2NC(=O)c2ccc(-c3ccc(Cl)c(Cl)c3)o2)CC1	1	-4	3	3	12	38*
COc1ccc(O)c(/C=N/NC(=S)Nc2cccc(S(=O)(=O)N(C)C)c2)c1	42*	-4	-6	-14	-12	.
CSc1ccc(CN2CCC(N3CCC(C(=O)NC4CC4)CC3)CC2)cc1	.	.	-3	.	.	-7
O=C(c1cccc(Cl)c1)N1CCN(c2ccc(N3CCOCC3)nn2)CC1	0	2	-1	-6	16	57*
Cn1c(N)c(C(=O)CSc2n[nH]c(-c3ccccc3)n2)c(=O)n(C)c1=O	.	.	0	0	2	-42
CC(=O)c1cc2ccc(O)cc2oc1=O	0	1	4	-26	-47	.
CCCC1NC(=O)c2cc3ccccc3cc2-n2c1nc1ccc(C)cc1c2=O (stereo not drawn)	.	.	-4	.	.	-4
Oc1cccc(C(Nc2nccs2)c2ccc3cccnc3c2O)c1 (stereo not drawn)	35*	103*	-3	9	-1	-4
Cc1cc(C)c(C)c(S(=O)(=O)ON2C(=O)c3ccccc3C2=O)c1C	0	101*	2	-8	-6	7
Cc1ccc(-c2nc3sc(C#N)c(N)n3c(=O)c2C#N)cc1	1	111*	2	-27	-28	-26
CCCN(CC1CC1)C(=S)NC(=O)c1cc(Br)ccc1Cl	.	.	0	.	.	5
C[C@@H]1CN([C@H](C)CO)C(=O)CCCn2cc(nn2)CO[C@H]1CN(C)C(=O)Nc1ccccc1	.	.	-2	.	.	-8
Cc1[nH]c2ccccc2c1/C=N/NC(N)=S	1	1	0	-9	-3	-13
O=C(CSc1ccccn1)NC1CCCc2c1cnn2-c1ccccc1F (stereo not drawn)	.	.	0	.	.	17
Cc1cccc(NC(=O)c2cc(-c3cc(C)ccc3O)n[nH]2)c1	-5	20	6	4	-5	8
